Active and inactive are the calls of the source. No cut-off for these calls is given here.

Activity data for four compounds are collected here from ChEMBL document CHEMBL4334422, “Toxicities and beneficial protection of H2S donors based on nonsteroidal anti-inflammatory drugs” (Medchemcomm, 2019).

Data set [1] is described as follows: Toxicity in Wistar kyoto rat assessed as hyperemia in gastrointestinal tissue at 6.1 mg/kg, ip administered for 14 days by H and E staining based optical microscopic method. The note with it: in vivo, 336 h. It counts as organism-based. The essentials: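 WKY rats (3 per group) were dosed for 14 days with ibuprofen at 6.1 mg·kg⁻¹ per day or test compound at 10 mg·kg⁻¹. Rats were killed by cervical dislocation after ether anaesthesia. Stomach and intestine were cut into 5–10 µm sections, HE-stained and examined by optical microscopy.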

Data set [2] can be described thus: Toxicity in Wistar kyoto rat assessed as inflammatory cell infiltration in gastric mucosa at 6.1 mg/kg, ip administered for 14 days by H and E staining based optical microscopic method. It counts as organism-based. The note with it: in vivo, 336 h. The essentials:
(§1)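 WKY rats, 3 per group, were dosed for 14 days, with the compound at 10 mg/kg per dose and the ibuprofen comparator at 6.1 mg/kg. Rats were anaesthetised with ether and killed by cervical dislocation. Stomach and intestine were sectioned at 5-10 µm, stained with haematoxylin and eosin, and examined by optical microscopy.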

The nature of data set [3]: Toxicity in Wistar kyoto rat assessed as swollen gastric mucosal cells at 6.1 mg/kg, ip administered for 14 days by H and E staining based optical microscopic method. It counts as organism-based. The settings on record: in vivo, 336 h. In outline: as §1
The nature of data set [4]: Toxicity in Wistar kyoto rat assessed as hyperemia in intestinal mucosa at 6.1 mg/kg, ip administered for 14 days by H and E staining based optical microscopic method. It counts as organism-based. The settings on record: in vivo, 336 h. The essentials: as §1
Data set [5] in a line: Toxicity in Wistar kyoto rat assessed as inflammatory cell infiltration in gastrointestinal tissue at 6.1 mg/kg, ip administered for 14 days by H and E staining based optical microscopic method. It counts as organism-based. The note with it: in vivo, 336 h. In outline: as §1
Data set [6] can be described thus: Toxicity in Wistar kyoto rat assessed as intestinal mucosal edema at 6.1 mg/kg, ip administered for 14 days by H and E staining based optical microscopic method. The note with it: in vivo, 336 h. It counts as organism-based. The essentials:
as §1

Data set [7] deals with H9c2. The experiment in a line: Cytotoxicity against rat H9c2 cells assessed as reduction in cell viability at 10 to 80 uM incubated for 24 hrs. It counts as cell-based. The note with it: h9c2, 24 h. The essentials: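 Rat cardiac H9c2 cells were grown in DMEM with 10% FBS and penicillin/streptomycin at 37 °C and 5% CO₂. They were seeded at 5×10⁴ cells/mL and allowed to adhere for 8 h. Cells were exposed to 10, 40 or 80 µM compound for 24 h, and survival was compared with untreated cells.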

Data set [8] can be described thus: Cardiotoxicity in SHR rat assessed as neatly arranged myocardial fibers at 10 mg/kg, ip administered for 14 days by H and E staining based microscopic assay. It counts as toxicity, organism-based. The settings on record: in vivo, 336 h. The essentials: (§2)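 SHRs were given 10 mg·kg⁻¹ intraperitoneally per day for 14 consecutive days, with an ibuprofen comparator and a normal control. Myocardial tissue was then removed. Sections were HE-stained for light microscopy and also examined by transmission electron microscopy at 6000, 10000 and 20000-fold.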

Data set [9] in a line: Cardiotoxicity in SHR rat assessed as appearance of myocardial interstitial collagen fibers at 10 mg/kg, ip administered for 14 days by H and E staining based microscopic assay. It counts as toxicity, organism-based. The settings on record: in vivo, 336 h. In outline: as §2
Data set [10] in a line: Cardiotoxicity in SHR rat assessed as coarser myocardial fiber formation at 10 mg/kg, ip administered for 14 days by H and E staining based microscopic assay. The class given is toxicity, organism-based. The note with it: in vivo, 336 h. The essentials:
as §2

The nature of data set [11]: Cardiotoxicity in SHR rat assessed as increase in muscle bundle gaps at 10 mg/kg, ip administered for 14 days by H and E staining based microscopic assay. The note with it: in vivo, 336 h. The class given is toxicity, organism-based. The essentials: as §2
Data set [12] in a line: Cardiotoxicity in SHR rat assessed as reduction in muscle bundle gaps at 10 mg/kg, ip administered for 14 days by H and E staining based microscopic assay. The settings on record: in vivo, 336 h. It counts as toxicity, organism-based. The essentials:
as §2

Data set [13] is described as follows: Cardiotoxicity in SHR rat assessed as collagen fibers stained in interstitium at 10 mg/kg, ip administered for 14 days by H and E staining based microscopic assay. It counts as toxicity, organism-based. The settings on record: in vivo, 336 h. The essentials:
as §2

Data set [14] concerns Rattus norvegicus. Briefly: Cardioprotective activity in SHR rat assessed as swollen myocardial interstitial vascular at 10 mg/kg, ip administered for 14 days by TEM analysis. It counts as functional, organism-based. In outline:
as §2

Data set [15] relates to Rattus norvegicus. Briefly: Cardioprotective activity in SHR rat assessed as loosen myocardial fibers at 10 mg/kg, ip administered for 14 days by TEM analysis. It counts as functional, organism-based. The essentials:
as §2

The test system of data set [16] is Rattus norvegicus. The experiment in a line: Cardioprotective activity in SHR rat assessed as myocardial fibrous submucosal swelling at 10 mg/kg, ip administered for 14 days by TEM analysis. The class given is functional, organism-based. The essentials:
as §2

In data set [17] the test system is Rattus norvegicus. The experiment in a line: Cardioprotective activity in SHR rat assessed as myocardial fiber melting at 10 mg/kg, ip administered for 14 days by TEM analysis. The class given is functional, organism-based. In outline:
as §2

Data set [18] relates to Rattus norvegicus. The experiment in a line: Cardioprotective activity in SHR rat assessed as myocardial contraction band formation at 10 mg/kg, ip administered for 14 days by TEM analysis. The class given is functional, organism-based. In outline:
as §2

Data set [19] has as its system Rattus norvegicus. Briefly: Cardioprotective activity in SHR rat assessed as myocardial disk dissociation at 10 mg/kg, ip administered for 14 days by TEM analysis. It counts as functional, organism-based. The essentials:
as §2

For data set [20], the system named is Rattus norvegicus. The experiment in a line: Cardioprotective activity in SHR rat assessed as swollen myocardial mitochondria at 10 mg/kg, ip administered for 14 days by TEM analysis. The class given is functional, organism-based. The essentials:
as §2

Data set [21] has as its system Rattus norvegicus. Briefly: Cardioprotective activity in SHR rat assessed as ventricular pumping dysfunction at 10 mg/kg, ip administered for 14 days by TEM analysis. The class given is functional, organism-based. The essentials: as §2
For data set [22], the system named is Rattus norvegicus. The experiment in a line: Antihypertensive activity in spontaneously hypertensive Wistar kyoto rat assessed as reduction in systolic arterial pressure at 10 mg/kg, ip administered for 6 hrs and measured every 30 mins post treatment by tail-cuff method. The class given is functional. The essentials:
(§3)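 Male SHRs (8 weeks, 300 ± 25 g; 6 per group), given compound intraperitoneally once daily at 8 am in 0.5% (w/v) sodium carboxymethyl cellulose/DMSO 3/1 (v/v), 2 mL·kg⁻¹. Vehicle-treated SHR and WKY controls. SBP, DBP and heart rate were measured by tail-cuff on awake, restrained rats before dosing, then every 30 min for 6 h. Values are mean ± SD of four independent experiments.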

Data set [23] relates to Rattus norvegicus. The experiment in a line: Antihypertensive activity in spontaneously hypertensive Wistar kyoto rat assessed as reduction in diastolic arterial pressure at 10 mg/kg, ip administered for 6 hrs and measured every 30 mins post treatment by tail-cuff method. The class given is functional. The essentials: as §3
The subject of data set [24] is H9c2. Briefly: Cytoprotective activity against H2O2-induced toxicity in rat H9c2 cells assessed as increase in cell repair at 10 to 80 uM pretreated with compound followed by H2O2 addition and measured after 1 to 8 hrs by giemsa staining based microscopic method. It counts as functional. In outline: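 H9c2 cells were injured with H₂O₂ (400 µM) for 1, 4 or 8 h to give light, medium and heavy damage, in the presence of compound at 10–80 µM. Acetaminophen or ibuprofen served as controls. Viability was measured as mean ± SD of three experiments. SOD and MDA contents were measured as mean ± SD of four experiments. Morphology was assessed by Giemsa staining under light microscopy.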

As for `CC(C)Cc1ccc(C(C)C(=O)O)cc1` (configuration not stated) [IBUPROFEN], the Activity entry in data set [1], in [2], in data set [3], in data set [4], in data set [5] and in data set [6] was “Toxic” each time. In addition, the Activity entry in data set [7] is on record as “Non-Toxic”; in data set [8], “Non-Toxic”; in [9] it was “Active”; in data set [10], “Active”; in data set [11], “Active”; in data set [12], “Active”. For the same compound, in data set [13], the outcome was Active. Moreover, the result in data set [14], in [15], in data set [16], in data set [17], in [18] and in data set [19] was Active. For the same compound, the outcome in [20] and in data set [21] was Active.
Regarding `COC(=O)C1=C(C)NC(C)=C(C(=O)OC)C1c1ccccc1[N+](=O)[O-]`, the result in [22] and in data set [23] was inactive.
For `CC(=O)Nc1ccc(O)cc1` [ACETAMINOPHEN], the Activity entry in [7] is given as “Non-Toxic”. Moreover, in [24], the result was Active.
Consider `C[C@H](CS)C(=O)N1CCC[C@H]1C(=O)O`, for which the outcome in [22] and in [23] was inactive.
